Results reported in ChEMBL document CHEMBL4017544 (J Med Chem, 2017).
Activity calls are given as the source filed them. The calls are words filed in the database; no cut-off is given here.

Assays:
[1] = tested on: Kidney; assay: In vivo drug metabolism in Sprague-Dawley rat assessed as CDDO-Me formation in kidney at 30 mg/kg, ip measured at 90 mins by LC-MS/MS analysis; format: ADME, organism-based; conditions: 1.5 h
Procedure, shortened: (§1)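 Rats given a single ip injection, 20 mg/kg (0.04 mmol) of CDDO-Me or 30 mg/kg (0.04 mmol) of the prodrug; heart, kidney and liver collected over time; parent compound and liberated CDDO-Me measured by LC-MS/MS.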

[2] = tested on: Mus musculus; assay: Renoprotective activity in db/db mouse assessed as reduction in mesangial expansion at 1 to 2 mg/kg, ip administered trice per week for 12 consecutive weeks measured at 11 weeks post dose by TEM microscopic analysis; format: functional, organism-based
Procedure, shortened: (§2)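 Male db/db mice (8 weeks old) were dosed i.p. three times weekly for 12 weeks in 5% Tween-80/0.9% saline, n = 6. Kidney tissue was fixed in 3% glutaraldehyde, cut into 80 nm ultrathin sections and examined by TEM. GBM thickness was measured at 30 random locations from three sections per kidney and averaged per mouse.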

[3] = tested on: Mus musculus; assay: Renoprotective activity in db/db mouse assessed as reduction in thickening of capillary walls in glomeruli at 1 to 2 mg/kg, ip administered trice per week for 12 consecutive weeks measured at 11 weeks post dose by H/E-staining based microscopic analysis; format: functional, organism-based
Procedure, shortened: (§3)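 Male db/db mice, 8 weeks old, were randomized and dosed i.p. three times weekly for 12 weeks (vehicle: 5% Tween-80 in 0.9% saline; n = 6 per group). Kidneys were fixed in 4% PFA and paraffin-embedded. 5 μm sections were stained with HE, PAS or Masson's trichrome and examined at ×400.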

[4] = Drug level in Sprague-Dawley rat kidney at 30 mg/kg, ip measured at 90 mins by LC-MS/MS analysis; format: ADME, organism-based; conditions: read-out: Drug uptake; procedure, shortened: as §1
[5] = tested on: Kidney; assay: In vivo drug metabolism in Sprague-Dawley rat assessed as CDDO-Me formation in kidney at 30 mg/kg, ip measured at 30 mins by LC-MS/MS analysis; format: ADME, organism-based; conditions: 0.5 h; procedure, shortened: as §1
[6] = tested on: Mus musculus; assay: Renoprotective activity in db/db mouse assessed as reduction in loss of foot processes at 1 to 2 mg/kg, ip administered trice per week for 12 consecutive weeks measured at 11 weeks post dose by TEM microscopic analysis; format: functional, organism-based; procedure, shortened: as §2
[7] = tested on: Mus musculus; assay: Renoprotective activity in db/db mouse assessed as […] in number of intraglomerular mesangial cells at 1 to 2 mg/kg, ip administered trice per week for 12 consecutive weeks measured at 11 weeks post dose by H/E-staining based microscopic analysis; format: functional, organism-based; procedure, shortened: as §3
[8] = tested on: Mus musculus; assay: Toxicity in db/db mouse assessed as effect on food consumption at 1 to 2 mg/kg, ip administered thrice per week for 12 consecutive weeks measured every other day; format: organism-based; conditions: in vivo
Procedure, shortened: (§4)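 Male db/db mice (8 weeks old, specific pathogen-free, normal chow and filtered water ad libitum) were randomized and dosed i.p. three times weekly for 12 consecutive weeks; vehicle was 5% Tween-80 in 0.9% saline. Body weight and food and water consumption were recorded every other day.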

[9] = target: Kelch-like ECH-associated protein 1 (Homo sapiens) (UniProt Q14145); assay: Inhibition of Keap1/Nrf2 (unknown origin) interaction transfected in HEK293 cells assessed as increase in cytosolic HO-1 levels after 48 hrs by Western blot analysis; format: cell-based
Sequence of Kelch-like ECH-associated protein 1 (Homo sapiens) (Q14145 whole entry): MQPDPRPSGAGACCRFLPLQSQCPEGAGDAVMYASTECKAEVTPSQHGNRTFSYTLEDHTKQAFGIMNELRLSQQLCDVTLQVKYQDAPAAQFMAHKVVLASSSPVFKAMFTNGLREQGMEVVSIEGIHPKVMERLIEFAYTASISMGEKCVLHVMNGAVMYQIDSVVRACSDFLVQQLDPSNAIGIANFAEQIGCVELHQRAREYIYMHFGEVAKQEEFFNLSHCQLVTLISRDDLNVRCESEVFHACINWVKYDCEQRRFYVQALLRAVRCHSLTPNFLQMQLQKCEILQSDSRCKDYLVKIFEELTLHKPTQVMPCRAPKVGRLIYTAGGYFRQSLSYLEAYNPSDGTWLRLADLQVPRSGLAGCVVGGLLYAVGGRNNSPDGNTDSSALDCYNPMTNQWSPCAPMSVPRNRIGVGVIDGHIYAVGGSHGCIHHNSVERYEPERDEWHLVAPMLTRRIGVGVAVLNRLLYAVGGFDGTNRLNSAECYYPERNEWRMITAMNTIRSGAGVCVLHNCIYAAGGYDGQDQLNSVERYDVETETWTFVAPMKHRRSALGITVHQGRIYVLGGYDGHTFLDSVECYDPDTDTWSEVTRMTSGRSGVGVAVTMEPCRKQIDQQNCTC
Procedure, shortened: (§5)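 HEK293 cells grown in high-glucose DMEM with 10% FBS were treated in triplicate at 200 or 1000 nM for 48 h. Nuclear and cytosolic Nrf2, HO-1 and cytoplasmic NQO1 were measured by western blot with specific antibodies, with TBP and β-actin among the probed proteins. The nuclear/cytosolic Nrf2 ratio was derived from these blots. Three independent experiments, mean ± SD.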

[10] = target: Kelch-like ECH-associated protein 1 (Homo sapiens) (UniProt Q14145); assay: Inhibition of Keap1/Nrf2 (unknown origin) interaction transfected in HEK293 cells assessed as increase in cytosolic NQO1 levels after 48 hrs by Western blot analysis; format: cell-based; procedure, shortened: as §5
[11] = tested on: Mus musculus; assay: Renoprotective activity in db/db mouse assessed as reduction of fibrosis in glomeruli at 1 to 2 mg/kg, ip administered trice per week for 12 consecutive weeks measured at 11 weeks post dose by H/E-staining based microscopic analysis; format: functional, organism-based; procedure, shortened: as §3
[12] = target: Voltage-gated inwardly rectifying potassium channel KCNH2 (Homo sapiens, UniProt Q12809); assay: Inhibition of human ERG expressed in CHO cells at -80 mV holding potential by patch clamp assay; format: cell-based
Sequence of Voltage-gated inwardly rectifying potassium channel KCNH2 (Q12809 whole entry, the tested form may be a part): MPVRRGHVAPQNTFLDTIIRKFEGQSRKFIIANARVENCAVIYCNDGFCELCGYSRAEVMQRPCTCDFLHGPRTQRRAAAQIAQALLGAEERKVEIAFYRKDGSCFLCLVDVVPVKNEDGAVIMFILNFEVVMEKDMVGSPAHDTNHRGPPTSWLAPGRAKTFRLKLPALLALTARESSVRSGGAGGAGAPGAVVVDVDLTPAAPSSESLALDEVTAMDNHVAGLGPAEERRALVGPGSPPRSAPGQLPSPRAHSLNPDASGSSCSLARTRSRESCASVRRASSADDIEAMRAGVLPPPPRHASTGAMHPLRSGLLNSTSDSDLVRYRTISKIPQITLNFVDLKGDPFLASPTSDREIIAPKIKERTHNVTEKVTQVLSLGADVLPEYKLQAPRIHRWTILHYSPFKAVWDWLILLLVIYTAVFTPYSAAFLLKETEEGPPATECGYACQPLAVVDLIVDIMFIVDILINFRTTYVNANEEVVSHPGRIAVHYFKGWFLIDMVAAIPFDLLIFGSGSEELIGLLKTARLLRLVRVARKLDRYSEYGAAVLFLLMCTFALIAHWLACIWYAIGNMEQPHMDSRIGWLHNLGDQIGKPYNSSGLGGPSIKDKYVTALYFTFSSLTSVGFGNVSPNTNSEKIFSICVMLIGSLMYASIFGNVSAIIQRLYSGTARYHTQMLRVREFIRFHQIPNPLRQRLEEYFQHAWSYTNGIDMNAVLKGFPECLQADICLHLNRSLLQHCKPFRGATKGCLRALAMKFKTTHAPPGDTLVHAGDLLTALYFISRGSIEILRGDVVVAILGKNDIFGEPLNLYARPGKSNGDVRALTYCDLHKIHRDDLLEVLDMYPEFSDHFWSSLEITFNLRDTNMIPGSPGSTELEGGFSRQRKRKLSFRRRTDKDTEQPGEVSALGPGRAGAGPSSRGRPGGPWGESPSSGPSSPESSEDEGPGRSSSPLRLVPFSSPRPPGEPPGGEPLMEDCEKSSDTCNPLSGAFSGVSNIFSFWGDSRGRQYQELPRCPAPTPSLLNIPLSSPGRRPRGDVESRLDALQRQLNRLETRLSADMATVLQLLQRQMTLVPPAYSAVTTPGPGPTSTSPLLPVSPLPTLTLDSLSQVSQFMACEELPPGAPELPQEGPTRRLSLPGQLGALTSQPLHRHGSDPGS

[13] = tested on: Mus musculus; assay: Renoprotective activity in db/db mouse assessed as reduction in fused podocytes at 1 to 2 mg/kg, ip administered trice per week for 12 consecutive weeks measured at 11 weeks post dose by TEM microscopic analysis; format: functional, organism-based; procedure, shortened: as §2
[14] = Drug level in Sprague-Dawley rat kidney at 30 mg/kg, ip measured at 30 mins by LC-MS/MS analysis; format: ADME, organism-based; conditions: read-out: Drug uptake; procedure, shortened: as §1
[15] = tested on: Mus musculus; assay: Anti-diabetic nephropathic activity in db/db mouse assessed as reduction in urinary albumin at 0.65 mg/kg, ip administered trice per week for 12 consecutive weeks measured at 24 hrs post 11 week administration; format: functional, organism-based
Procedure, shortened: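 Male db/db mice, 8 weeks old, randomized; ip vehicle (5% Tween-80 in 0.9% saline) or drug three times weekly for 12 weeks, n = 6 per group. After 11 weeks, 24 h urine collected for volume, albumin and creatinine, with UACR calculated; blood then sampled for plasma BUN and uric acid. Mean ± SD, one-way ANOVA with Tukey test.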

[16] = tested on: Mus musculus; assay: Toxicity in db/db mouse assessed as effect on water consumption at 0.65 mg/kg, ip administered trice per week for 12 consecutive weeks measured every other day; format: organism-based; conditions: in vivo; procedure, shortened: as §4
[17] = tested on: Mus musculus; assay: Toxicity in db/db mouse assessed as effect on food consumption at 0.65 mg/kg, ip administered trice per week for 12 consecutive weeks measured every other day; format: organism-based; conditions: in vivo; procedure, shortened: as §4
[18] = tested on: Mus musculus; assay: Renoprotective activity in db/db mouse assessed as […] in number of intraglomerular mesangial cells at 0.65 mg/kg, ip administered trice per week for 12 consecutive weeks measured at 11 weeks post dose by H/E-staining based microscopic analysis; format: functional, organism-based; procedure, shortened: as §3
[19] = Drug level in Krebs buffer treated with 1-Hydroxyl-2-cyano-3-(4-(methyl-L-glutaminate-N5-yl)-benzyloxy)-12-oxo-oleana-2(3),9(11)-dien-28-oic Acid Methyl Ester assessed as bovine kidney GGT-mediated metabolite formation at 100 uM at pH 7.4 after 8 hrs in presence of porcine liver esterase by HPLC analysis; format: ADME, Bos taurus; conditions: cattle, isolated protein, pH 7.4, 8 h
Procedure, shortened: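 Substrate at 100 μM in Krebs buffer, pH 7.4, 37 °C, with porcine liver esterase (2 U/mL), GGT (1 U/mL) and Gly-Gly (5 mM) for 8 h, in triplicate; products quantified by HPLC.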

[20] = Drug level in Sprague-Dawley rat liver at 20 mg/kg, ip measured at 90 mins by LC-MS/MS analysis; format: ADME, organism-based; conditions: read-out: Drug uptake; procedure, shortened: as §1
[21] = target: Kelch-like ECH-associated protein 1 (Homo sapiens) (UniProt Q14145); assay: Inhibition of Keap1/Nrf2 (unknown origin) interaction transfected in HEK293 cells assessed as increase in cytosolic HO-1 levels at 200 to 1000 nM after 48 hrs by Western blot analysis; format: cell-based; procedure, shortened: as §5
[22] = Drug level in Wistar rat kidney homogenates treated with 1-Hydroxyl-2-cyano-3-(4-(methyl-L-glutaminate-N5-yl)-benzyloxy)-12-oxo-oleana-2(3),9(11)-dien-28-oic Acid Methyl Ester assessed as GGT-mediated metabolite formation at 100 uM after 8 hrs by HPLC analysis; format: ADME, tissue-based; conditions: tissue homogenate
Procedure, shortened: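 Plasma, and kidney and liver homogenates in PBS, from three Wistar rats; substrate added at 100 μM at 37 °C; metabolite measured by HPLC every 60 min for 8 h; mean ± SD of three experiments.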

In the case of `COC(=O)[C@@H](N)CCC(=O)Nc1ccc(COC2=C(C#N)[C@H](O)[C@]3(C)C4=CC(=O)[C@@H]5[C@@H]6CC(C)(C)CC[C@]6(C(=O)OC)CC[C@@]5(C)[C@]4(C)CC[C@H]3C2(C)C)cc1`, the Drug metabolism [1] is reported as 0.18 µg/g, the Activity [2] is reported as “Active” and the Activity [3] is reported as “Active”. The concentration at 1.5 h [4] was 800 ng/g, the Drug metabolism [5] was 0.09 µg/g and the Activity [6] was “Active”. The Activity [7] was “Active”, the Activity [8] was “Non-Toxic” and the inhibition [9] was “Dose-dependent effect”. The inhibition [10] was “Dose-dependent effect”, the Activity [11] was “Active” and the IC50 [12] was over 200 µM. For the same compound, the Activity [13] was “Active” and the concentration at 0.5 h [14] was 1000 ng/g.
In the case of `COC(=O)[C@]12CCC(C)(C)C[C@H]1[C@H]1C(=O)C=C3[C@@]4(C)C=C(C#N)C(=O)C(C)(C)[C@@H]4CC[C@@]3(C)[C@]1(C)CC2` [BARDOXOLONE METHYL], the Activity [15] is reported as “Active”, the Activity [16] is reported as “Non-Toxic” and the Activity [17] is reported as “Non-Toxic”. The Activity [18] was “Active”, the Drug metabolism [19] was “Metabolite_Detected” and the concentration at 1.5 h [20] was 1550 ng/g. The inhibition [21] was “Active” and the Drug metabolism [22] was “Metabolite_Detected”.
